DAGLB inh – blocks human DAGLB lipase activity | HEK293T DAGLB membrane lysate, EnzChek fluorogenic substrate | inhibition, % at 5.17 µM | AID 504411 | 340,000 tested, 0.059% active | Q8NCG7; in the data active = inhibition above about 34%;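 also: 0% = enzyme with vehicle and 100% = wells lacking enzyme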
Target sequence (Q8NCG7 whole entry, looked up): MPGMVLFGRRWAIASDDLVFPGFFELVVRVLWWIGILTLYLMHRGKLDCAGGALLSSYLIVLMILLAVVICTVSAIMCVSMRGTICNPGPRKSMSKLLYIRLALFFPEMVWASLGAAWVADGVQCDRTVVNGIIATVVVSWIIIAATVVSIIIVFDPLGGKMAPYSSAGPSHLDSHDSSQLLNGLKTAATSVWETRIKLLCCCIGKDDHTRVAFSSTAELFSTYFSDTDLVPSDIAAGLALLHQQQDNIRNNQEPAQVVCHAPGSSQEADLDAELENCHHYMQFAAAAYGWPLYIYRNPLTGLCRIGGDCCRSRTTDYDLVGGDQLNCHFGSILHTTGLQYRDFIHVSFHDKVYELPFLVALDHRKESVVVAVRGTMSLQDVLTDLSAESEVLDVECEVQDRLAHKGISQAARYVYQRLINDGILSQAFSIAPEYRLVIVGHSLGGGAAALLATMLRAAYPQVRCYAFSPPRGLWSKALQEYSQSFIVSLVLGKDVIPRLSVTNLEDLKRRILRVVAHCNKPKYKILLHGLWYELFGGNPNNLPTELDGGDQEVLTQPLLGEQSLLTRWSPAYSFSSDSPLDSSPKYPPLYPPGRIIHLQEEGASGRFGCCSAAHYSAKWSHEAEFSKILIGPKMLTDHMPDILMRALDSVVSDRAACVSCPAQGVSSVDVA
MT1-MMP act inh – MT1-MMP (human) activation inhibition; P50281; HT1080 RFP-PRO-GFP cells, GFP/RFP ratio fluorescence, overnight; percent of plate control window, DMSO zero; GFP/RFP ratio change, % at 20 µM; 360,000 tested, 0.061% active; AID 651647;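 active = GFP/RFP ratio change of at least 30% with cell ATP level not reduced by more than half and red fluorescence within 50% of control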
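Assay system: HT1080 RFP-PRO-GFP cells. Benchmarks: DMSO vehicle wells and RFP-L50D-GFP reporter cell wells. Times: overnight cell settling, then overnight compound exposure, 37 °C, 5% CO2. Compound: 20 µM single dose, 1% DMSO. Read-out basis: GFP/RFP fluorescence ratio.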
TMEM16A act – mouse TMEM16A channel activation, primary screen | AID 623877 | Q8BHY3 | HEK293 TMEM16A/YFP-H148Q/I152L, iodide quench fluorescence; active compounds read low | B-score at 10 µM | 340,000 tested, 0.3% active;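 active = fluorescence-ratio B-score plate-corrected deviation score at least 3 library SD below zero, with starting fluorescence score within 5 deviations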;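 also: channel opened by trigger with iodide after compound preincubation; score built on the fluorescence ratio of max minus min over baseline; more negative score means more quench and so TMEM16A activation or potentiation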
TMEM16A inh – mouse TMEM16A channel inhibition, primary screen. 310,000 tested, 1.2% active. Q8BHY3. AID 588511. normalized B-score (activity score, 25-100; higher = stronger inhibition) at 10 µM. HEK293 TMEM16A/YFP iodide influx fluorescence, ionomycin;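 active = ratio plate-corrected score three or more library SD toward inhibition, starting fluorescence score within five deviations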;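 also: score derived from kinetic fluorescence span divided by baseline fluorescence per well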
An asterisk follows results filed as active; i = inactive; · = not tested or not shown. An excerpt weighted towards active compounds, which were near 1.3% of everything screened.

SMILES	DAGLB inh	MT1-MMP act inh	TMEM16A act	TMEM16A inh
CC(=O)CSc1nnc(-c2ccc3c(c2)OCO3)o1	-5	0	-16*	i
N#CC1=C(N)Oc2cc(N)ccc2C1c1ccccc1Cl (stereo not given)	-1	-9	i	i
CCOc1ccccc1C(=O)N1c2ccccc2Sc2ccccc21	-7	-15	i	100*
O=C(COC(=O)CC1CCCC1)Nc1ccc(Cl)cc1	-6	2	i	·
COc1ccc(N2CCN(C(=O)CN3CCN(c4nc(-c5ccc(F)cc5)cs4)CC3)CC2)cc1	0	-8	i	25*
Cc1ccc([N+](=O)[O-])cc1N=Nc1c(-c2ccc([N+](=O)[O-])cc2)[nH]n(C(N)=S)c1=O	7	-11	-5.4*	·
Cc1oc2c(c1C(=O)c1ccc(Cl)cc1)C(=O)C(=O)c1ccccc1-2	2	-17	i	·
O=C(CNc1ccc(Br)cc1)NC(=O)NC1CCCCC1	2	2	i	·
O=C(Nc1ccc([N+](=O)[O-])cc1)c1ccccc1F	2	4	i	i
Cc1nc2c(OCc3ccc(C(F)(F)F)cc3)cccn2c1N(C)Cc1cccs1	·	1	·	·
CCCCn1c(SCC(=O)NC(C)(C)C)nnc1-c1ccco1	2	4	i	25*
CC(C)NC(=O)C1(C)CSCC(=O)N1C1CC1 (stereo not given)	·	2	·	·
COc1ccc(C(=O)NCc2nnc(SCC(=O)Nc3cc(OC)ccc3OC)o2)cc1	-1	-2	i	i
COc1ccc2oc(/C=C/N(C)C)c(C(=O)c3ccc(Cl)cc3)c2c1	10	7	i	i
Cc1ccccc1NC(=O)COC(=O)c1ccc(S(=O)(=O)N2CCCC2)cc1	0	0	i	·
COc1cccc(NC(=O)CN(C)C(=O)CSc2ccc3c(c2)OCCO3)c1	-5	7	i	·
CCOC(=O)CCCCCC(=O)Nc1ccc2c(c1)C(=O)N([C@@H](C)CO)C[C@@H](C)[C@H](CN(C)S(=O)(=O)c1cccs1)OCCCC[C@H](C)O2	-7	-12	·	·
c1ccc(Nc2ccnc(Nc3ccccc3)n2)cc1	0	0	i	25*
CC(=O)Nc1ccc(-c2csc(Nc3cc(C)ccn3)n2)cc1	4	-13	i	i
COc1cc(/C=C/C(=O)c2ccc(NS(=O)(=O)c3ccc(C)cc3)cc2)cc(OC)c1O	3	-31	-5.1*	i
CS(=O)(=O)N1CCN(c2ccccc2NC(=O)Cc2ccccc2)CC1	-2	-7	i	i
Cc1ccc(NC(=O)c2ccc(F)cc2)cc1S(=O)(=O)N1CCCCCC1	-6	-4	i	i
O=C(Nc1ccccc1)N1CCCC(c2nc(-c3ccc(F)cc3)no2)C1 (stereo not given)	-5	-8	i	i
Cc1ccc(N2CCN(C(=O)CNS(=O)(=O)c3ccc(Br)s3)CC2C)cc1 (stereo not given)	4	1	i	100*
COc1ccc2nc(SCCOC(=O)Nc3ccc(Cl)cc3)nc(C)c2c1	-5	11	i	25*
SMILES	DAGLB inh	MT1-MMP act inh	TMEM16A act	TMEM16A inh
CN(C)S(=O)(=O)c1cccc(NC(=O)c2cc(=O)[nH]c3ccccc23)c1	-2	-6	i	i
Cc1ccccc1NC(=O)c1ccccc1O	0	-7	i	25*
O=Cc1[nH]c2ccccc2c1N(C(=O)CCl)c1ccc([N+](=O)[O-])cc1	8	-2	i	25*
O=C(OCc1ccccc1)N(CCCCN(CCCNCc1ccccc1)C(=O)OCc1ccccc1)CCCNCc1ccccc1	4	-33	-5.4*	·
Cc1ccc(Nc2c(F)c(F)c(F)c(F)c2C(=O)O)cc1	6	2	i	25*
CCOC(=O)c1ccc(NC(=S)N2CCSC2c2ccc(OC)cc2)cc1 (stereo not given)	-3	1	i	i
CC1CC(CCC(=O)NC(=S)Nc2ccc(S(N)(=O)=O)cc2)C(=O)O1 (stereo not given)	2	7	-4.7*	i
Cc1ccc(C)n1-c1ccc(N2CCOCC2)cc1	3	9	i	i
CCN(Cc1ccccc1)CC(O)COc1ccccc1 (stereo not given)	1	0	i	i
O=C(NCc1ccccc1CN1CCCC1)c1cc2cc(Cl)ccc2o1	-1	-3	i	·
O=C(O)c1cnc(-c2ccccc2)nc1Sc1ccc(Cl)cc1Cl	6	3	i	100*
C#CCOCCOCCOCCNc1nc(N2CCN(C(=O)CCCCCCCCCCNC(=O)[C@@H](CCSC)n3cc(CCO)nn3)CC2)nc(N2CCN(C(=O)CCCCCCCCCCNC(=O)[C@H]([C@@H](C)CC)n3cc(CCCCCN)nn3)CC2)n1	·	·	·	100*
Cc1cccc(C)c1NC(=S)N1CCOCC1	-1	-3	i	i
O=c1[nH]c(SCc2nc3c(cnn3-c3ccccc3)c(=O)[nH]2)nc2ccccc12	-2	-1	i	·
C[C@H](CO)N1C[C@H](C)[C@@H](CN(C)Cc2ccc(-c3ccccc3)cc2)OCc2cnnn2CCCC1=O	1	2	·	·
COc1ccc(CN2CCN(Cc3ccc(Br)cc3)CC2)c(OC)c1OC	-1	7	i	25*
Cc1cccc(C)c1-n1cccc1/C=C1/C(=N)N2C(=NC1=O)SN=C2S(C)(=O)=O	16	-2	i	25*
CCn1c(SCC(=O)N/N=C/c2ccc(C)o2)nnc1-c1ccc(C(C)(C)C)cc1	-1	3	i	i
COc1ccc(S(=O)(=O)N2CCN(CC(=O)NC(C)c3cccs3)CC2)cc1 (stereo not given)	0	-1	·	·
COc1ccc(N(C(=O)Nc2ccc(Cl)cc2)C2=NCCC2)cc1	-5	4	i	25*
COC(=O)[C@@]12C[C@@H](CC(=O)NCCC(C)C)C(=O)N(CCc3ccc(OC)c(OC)c3)C1=CCC(C)(C)C2	·	-6	·	·
COc1ccc2c(c1)[nH]c1c(N3CCN(Cc4ccc5c(c4)OCO5)CC3)ncnc12	0	25	i	100*
Cc1ccc(C(=O)c2c(C)oc3c2C(=O)C(=O)c2ccccc2-3)cc1	-1	5	-18*	25*
C#CCOCCOCCOCCNc1nc(N2CCN(C(=O)CCCCCCCCCCNC(=O)[C@@H](CCSC)n3cc(CCO)nn3)CC2)nc(N2CCN(C(=O)CCCCCCCCCCNC(=O)[C@H]([C@@H](C)CC)n3cc(CCCCN=C(N)N)nn3)CC2)n1	3	8	-23*	i
Cc1cccc(C)c1NC(=S)N1CCCN(C)CC1	-2	2	-5.7*	i
N#Cc1cccc(NC(=O)COc2ccc(-n3ccnc3)cc2)c1	1	1	i	25*
Cc1nn(-c2ccc(C(F)(F)F)cn2)c(C)c1Oc1ccccc1O	-6	-5	-34*	i
C[C@H](NC(=O)c1nc[nH]c1C(=O)N1CCN(C(=O)OC(C)(C)C)CC1)c1ccccc1	0	1	-7.2*	·
